“And” between values parts separate entries of the source, which are not always exact repeats. Equal values may be shown once.
What was measured:
Cavia porcellus [1] = organism: Cavia porcellus; experiment: Concentration of compound which gives a 20% decrease in contractile force was tested from individual experiments on papillary muscle of guinea pig, activity was expressed as EC-20.; format: functional; settings: Muscle tissue
In short: (§1)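 Contractile force measured in an isolated cardiac muscle preparation. Value is the concentration giving a 20% decrease in force of contraction. NR marks that this decrease was not reached. Values come from individual experiments; for N ≥ 3, the mean is given with the range.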

Canis familiaris [2] = organism: Canis familiaris; experiment: Maximum percent change in functional refractory period (FRP) at 100 uM on Canine ventricular muscle fibre.; parameters: species or system Canis lupus familiaris, Muscle tissue
In short: (§2)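 Canine right ventricular papillary muscle strips were superfused at 36 ± 0.5 °C with saline gassed with 95% O2/5% CO2. Diastolic threshold was found with 2-ms stimuli at 4000 ms cycle length, then pacing at 4× threshold for 60 min equilibration. FRP was measured at 1000 ms cycle length by S1-S2 premature stimulus after every tenth S1. Conduction time came from a bipolar electrogram. Various compound concentrations were tested, one compound per strip, with vehicle controls. Percent change from control was taken at 10 µM, or the maximum change with its concentration; for N ≥ 3, mean with range.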

Canis familiaris [3] = organism: Canis familiaris; experiment: Percent change in repolarization at 10 Purkinje fibers.; value ranges from 9-18; format: functional, Canis lupus familiaris, Purkinje fiber
In short: (§3)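 Canine Purkinje fibers were held in oxygenated (95% O2–5% CO2) physiological saline, pH 7.35–7.40, at 36 ± 0.5 °C and paced at 1.0 Hz with 2-ms pulses at twice diastolic threshold. Intracellular microelectrodes (3 M KCl) recorded Vmax and APD95 simultaneously. After up to 1 h of stabilization, compounds were tested from 10^-8 to 10^-3 M with 30 min per concentration. One compound per fiber, with vehicle controls. For N ≥ 3, values are the mean with the range.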

Canis familiaris [4] = organism: Canis familiaris; experiment: Maximum percent change in repolarization at 10 uM concentration on Canine Purkinje fibers.; format: functional, Canis lupus familiaris, Purkinje fiber
In short: (§4)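 Isolated canine Purkinje fibers were superfused with physiological saline gassed with 95% O2/5% CO2 (pH 7.35–7.40) at 36 ± 0.5 °C. Paced at 1.0 Hz with 2-ms pulses at twice diastolic threshold. After up to 1 h stabilization, compounds were tested over 10^-8 to 10^-3 M, 30 min per concentration, one compound per fiber, with vehicle controls. Intracellular microelectrodes (3 M KCl) recorded Vmax and APD95; maximum percent change from control is reported with its concentration.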

Canis familiaris [5] = organism: Canis familiaris; experiment: (§5) Maximum Percent change from control in the rate of rise of phase 0 of the action potential at 100 uM concentration on Canine Purkinje fibers.; format: Canis lupus familiaris, Purkinje fiber; settings: dog, in vitro; in short: as §4
Canis familiaris [6] = organism: Canis familiaris; experiment: Maximum percent change in repolarization at 100 uM concentration on Canine Purkinje fibers.; format: functional, Canis lupus familiaris, Purkinje fiber; in short: as §4
Canis familiaris [7] = organism: Canis familiaris; experiment: Maximum Percent change from control in the rate of rise of phase 0 of the action potential at 10 uM concentration on Canine Purkinje fibers.; format: functional, Canis lupus familiaris, Purkinje fiber; settings: dog, in vitro; in short: as §4
Canis familiaris [8] = organism: Canis familiaris; experiment: Percent change from control in conduction time (CT) at 10 uM concentration tested on Canine ventricular muscle fibre.; M is minimal(<10% change in CT); format: functional; settings: Canis lupus familiaris, Muscle tissue; in short: as §2
Canis familiaris [9] = organism: Canis familiaris; experiment: Maximum Percent change from control in the rate of rise of phase 0 of the action potential at 30 uM concentration on Canine Purkinje fibers.; parameters: species or system Canis lupus familiaris, Purkinje fiber; settings: dog, in vitro; in short: as §4
Canis familiaris [10] = organism: Canis familiaris; experiment: Percent change from control in the rate of rise of phase 0 of the action potential at 10 uM concentration on Canine Purkinje fibers.; parameters: species or system Canis lupus familiaris, Purkinje fiber; settings: dog, in vitro
Canis familiaris [11] = organism: Canis familiaris; experiment: Maximum percent change in conduction time (CT) at 100 uM concentration tested on Canine ventricular muscle fibre; format: functional, Canis lupus familiaris, Muscle tissue; in short: as §2
Canis familiaris [12] = organism: Canis familiaris; experiment: Percent change from control in the functional refractory period (FRP) at 10 uM conc. on Canine ventricular muscle fibre.; parameters: species or system Canis lupus familiaris, Muscle tissue; in short: as §2
Canis familiaris [13] = organism: Canis familiaris; experiment: Maximum percent change in conduction time (CT) at 1 uM concentration tested on Canine ventricular muscle fibre; format: functional, Canis lupus familiaris, Muscle tissue; in short: as §2
Canis familiaris [14] = organism: Canis familiaris; experiment: Maximum Percent change from control in the rate of rise of phase 0 of the action potential at 1 uM concentration on Canine Purkinje fibers.; parameters: species or system Canis lupus familiaris, Purkinje fiber; in short: as §4
Cavia porcellus [15] = organism: Cavia porcellus; experiment: Concentration of compound which gives a 20% decrease in contractile force was tested on papillary muscle of guinea pig, activity was expressed as EC-20; N.R. is not reached.; format: functional; settings: Muscle tissue; in short: as §1
Canis familiaris [16] = organism: Canis familiaris; experiment: Percent change in repolarization at 10 Purkinje fibers.; value ranges from 1-4; format: functional, Canis lupus familiaris, Purkinje fiber; in short: as §3
Canis familiaris [17] = organism: Canis familiaris; experiment: Maximum percent change in repolarization at 0.1 uM concentration on Canine Purkinje fibers.; format: functional, Canis lupus familiaris, Purkinje fiber; in short: as §4
Canis familiaris [18] = organism: Canis familiaris; experiment: Percent change from control in conduction time (CT) at 10 uM concentration tested on Canine ventricular muscle fibre.; format: functional, Canis lupus familiaris, Muscle tissue; in short: as §2
Canis familiaris [19] = organism: Canis familiaris; experiment: Percent change from control in conduction time (CT) at uM concentration tested on Canine ventricular muscle fibre.; M is minimal(<10% change in CT); format: functional; settings: Canis lupus familiaris; Muscle tissue; in short: as §2
Canis familiaris [20] = organism: Canis familiaris; experiment: Percent change in repolarization at 10 Purkinje fibers.; value ranges from 5-16; format: functional, Canis lupus familiaris, Purkinje fiber; in short: as §3
Canis familiaris [21] = organism: Canis familiaris; experiment: Maximum percent change in functional refractory period (FRP) at 1 uM on Canine ventricular muscle fibre.; parameters: species or system Canis lupus familiaris, Muscle tissue; in short: as §2
Canis familiaris [22] = organism: Canis familiaris; experiment: Maximum percent change in repolarization at 30 uM concentration on Canine Purkinje fibers.; format: functional, Canis lupus familiaris, Purkinje fiber; in short: as §4
Cavia porcellus [23] = organism: Cavia porcellus; experiment: Concentration of compound ( ) which gives a 20% decrease in contractile force was tested on papillary muscle of guinea pig, activity was expressed as EC-20.; format: functional; settings: Muscle tissue; in short: as §1
Canis familiaris [24] = organism: Canis familiaris; experiment: Percent change in repolarization at 10 Purkinje fibers.; value ranges from 0-25; format: functional, Canis lupus familiaris, Purkinje fiber; in short: as §3
Canis familiaris [25] = organism: Canis familiaris; experiment: Percent change from control in the functional refractory period (FRP) at 10 uMconc. on Canine ventricular muscle fibre.; value ranges from -4-17; parameters: species or system Canis lupus familiaris, Muscle tissue
Canis familiaris [26] = organism: Canis familiaris; experiment: Percent change from control in the rate of rise of phase 0 of the action potential at 10 uM concentration on Canine Purkinje fibers.; value ranges from -32-3; parameters: species or system Canis lupus familiaris, Purkinje fiber; settings: dog, in vitro
Canis familiaris [27] = organism: Canis familiaris; experiment: Maximum percent change in functional refractory period (FRP) at 0.1 uM on Canine ventricular muscle fibre.; parameters: species or system Canis lupus familiaris, Muscle tissue; in short: as §2
Canis familiaris [28] = organism: Canis familiaris; experiment: as §5; parameters: species or system Canis lupus familiaris, Purkinje fiber; in short: as §4
Canis familiaris [29] = organism: Canis familiaris; experiment: Maximum percent change in conduction time (CT) at 10 uM concentration tested on Canine ventricular muscle fibre; format: functional, Canis lupus familiaris, Muscle tissue; in short: as §2
Cavia porcellus [30] = organism: Cavia porcellus; experiment: Concentration of compound which gives a 20% decrease in contractile force was tested on papillary muscle of guinea pig, activity was expressed as EC-20.; format: functional; settings: Muscle tissue; in short: as §1
[31] = Maximum Percent change from control in the rate of rise of phase 0 of the action potential at 30 uM concentration on Canine Purkinje fibers; CB is conduction block.; format: functional, tissue-based; settings: Purkinje fiber; in short: as §4
Canis familiaris [32] = organism: Canis familiaris; experiment: Percent change in repolarization at 10 Purkinje fibers.; value ranges from -23-17; format: functional, Canis lupus familiaris, Purkinje fiber; in short: as §3
Canis familiaris [33] = organism: Canis familiaris; experiment: Maximum percent change in functional refractory period (FRP) at 100 uM on Canine ventricular muscle fibre.; value ranges from 5-18; parameters: species or system Canis lupus familiaris, Muscle tissue; in short: as §2
Canis familiaris [34] = organism: Canis familiaris; experiment: Percent change in repolarization at 10 Purkinje fibers.; value ranges from -5 - 5; format: functional, Canis lupus familiaris, Purkinje fiber; in short: as §3
Canis familiaris [35] = organism: Canis familiaris; experiment: Percent change from control in the functional refractory period (FRP) at 10 uM conc. on Canine ventricular muscle fibre.; value ranges from -5-3; parameters: species or system Canis lupus familiaris, Muscle tissue; in short: as §2
Canis familiaris [36] = organism: Canis familiaris; experiment: Percent change from control in the rate of rise of phase 0 of the action potential at 10 uM concentration on Canine Purkinje fibers.; value ranges from -13 - -2; format: organism-based, Canis lupus familiaris, Purkinje fiber; settings: dog, in vitro
Canis familiaris [37] = organism: Canis familiaris; experiment: Percent change in conduction time (CT) at 10 uM concentration tested on Canine ventricular muscle fibre; value ranges from -14-6; format: functional, Canis lupus familiaris, Muscle tissue

Row | SMILES | EC20 (Cavia porcellus [1]) [µM] | FRP (Canis familiaris [2]) [%] | APD95 (Canis familiaris [4]) | Vmax (Canis familiaris [5]) [%] | APD95 (Canis familiaris [6]) [%] | Vmax (Canis familiaris [7]) [%] | CT (Canis familiaris [8]) | Vmax (Canis familiaris [9]) [%] | Vmax (Canis familiaris [10]) [%] | CT (Canis familiaris [11]) [%] | FRP (Canis familiaris [12]) [%] | CT (Canis familiaris [13]) [%] | CT (Canis familiaris [18]) [%] | APD95 (Canis familiaris [22]) [%] | EC20 (Cavia porcellus [23]) [µM] | CT (Canis familiaris [29]) [%] | also measured
1 | CCN(CC)CCNC(=O)c1cc2ccccc2[nH]1 | 16 | 24 | 16% and 18% | -35 | -24 | 5 | Minimal | -6 | -2.3 | 15 | 15 | – | – | – | – | – | APD95 (Canis familiaris [3]): 14.3%
2 | CCN(CC)CCNC(=O)c1c(O)cc(C)nc1C | – | 26 | 4% | -7 | 4 | – | – | -12 | 0.3 | -16 | 21 | -5 | -5 | – | – | – | Vmax (Canis familiaris [14]): -5%; EC20 (Cavia porcellus [15]): Not reached; APD95 (Canis familiaris [16]): 3%; APD95 (Canis familiaris [17]): 5%
3 | CCN(CC)CCCNC(=O)c1cc2ccccc2[nH]1 | 26 | – | 16% | – | -14 | -13 | – | -13 | -7 | -11 | 5 | – | – | – | – | – | CT (Canis familiaris [19]): Minimal; APD95 (Canis familiaris [20]): 9.6%; FRP (Canis familiaris [21]): 5%
4 | CCN(CC)CCCNC(=O)c1[nH]c(C)c(C)c1C | – | 28 | 7% | – | -5 | – | Minimal | – | – | 8 | – | 6 | – | 26 | 50 | -9 | APD95 (Canis familiaris [24]): 8.3%; FRP (Canis familiaris [25]): 5.7%; Vmax (Canis familiaris [26]): -14.3%; FRP (Canis familiaris [27]): 4%; Vmax (uM) (Canis familiaris [28]): -15%
5 | CCN(CC)CCNC(=O)c1cc2cccc(OCc3ccccc3)c2[nH]1 | – | 10 | 17% | – | – | -30 | – | -66 | -37.7 | 4 | 2 | – | -13 | -25 | – | – | EC20 (Cavia porcellus [30]): 6 µM; Vmax [31]: Conduction block; APD95 (Canis familiaris [32]): -7%
6 | CCN(CC)CCNC(=O)c1cc2cccc(O)c2[nH]1 | – | – | 5% | -35 | -28 | – | – | -19 | – | 16 | – | -3 | – | -9 | 30 | -14 | FRP (Canis familiaris [33]): 10%; APD95 (Canis familiaris [34]): 0.7%; FRP (Canis familiaris [35]): -1%; Vmax (Canis familiaris [36]): -7%; CT (Canis familiaris [37]): -3.3%

Source: ChEMBL document CHEMBL1124429, “Heterocyclic analogues of benzamide antiarrhythmic agents” (J Med Chem, 1989)
